{
  "source": "ChEMBL document CHEMBL4152379",
  "about": "“Discovery of Pyrrolidine Sulfonamides as Selective and Orally Bioavailable Antagonists of Transient Receptor Potential Vanilloid-4 (TRPV4)” (J Med Chem, 2018)",
  "key": {"[1]": {"molecular_target": "Transient receptor potential cation channel subfamily V member 4 (Homo sapiens, UniProt Q9HBA0)", "sequence (Q9HBA0 whole entry)": "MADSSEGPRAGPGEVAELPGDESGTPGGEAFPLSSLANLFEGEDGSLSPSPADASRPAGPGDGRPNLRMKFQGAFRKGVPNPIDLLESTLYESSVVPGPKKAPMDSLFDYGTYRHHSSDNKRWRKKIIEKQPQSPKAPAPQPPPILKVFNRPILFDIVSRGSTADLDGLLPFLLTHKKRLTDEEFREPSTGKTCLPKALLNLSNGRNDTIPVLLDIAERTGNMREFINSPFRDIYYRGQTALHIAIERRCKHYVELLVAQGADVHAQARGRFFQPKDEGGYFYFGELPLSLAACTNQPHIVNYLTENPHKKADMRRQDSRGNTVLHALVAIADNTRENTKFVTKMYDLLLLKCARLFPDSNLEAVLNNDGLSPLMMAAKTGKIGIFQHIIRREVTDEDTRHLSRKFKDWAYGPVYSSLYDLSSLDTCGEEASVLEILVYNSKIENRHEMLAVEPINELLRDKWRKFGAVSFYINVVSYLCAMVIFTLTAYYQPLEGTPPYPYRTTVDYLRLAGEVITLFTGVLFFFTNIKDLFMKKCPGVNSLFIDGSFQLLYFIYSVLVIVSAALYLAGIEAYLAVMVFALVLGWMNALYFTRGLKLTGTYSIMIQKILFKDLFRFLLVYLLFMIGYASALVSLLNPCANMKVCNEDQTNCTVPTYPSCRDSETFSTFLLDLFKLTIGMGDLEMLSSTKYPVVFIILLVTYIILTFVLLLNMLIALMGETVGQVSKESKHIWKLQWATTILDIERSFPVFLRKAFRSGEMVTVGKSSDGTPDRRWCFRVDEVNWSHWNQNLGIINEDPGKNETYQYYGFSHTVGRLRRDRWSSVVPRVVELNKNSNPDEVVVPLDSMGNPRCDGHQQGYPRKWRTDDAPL", "test": "Antagonist activity at human TRPV4 expressed in BHK/AC9 or HEK MSR2 cells assessed as inhibition of GSK634775-induced Ca2+ flux pre-incubated for 10 mins before agonist addition by FLIPR assay"}, "[2]": {"test": "Aqueous solubility of the compound", "format": "physicochemical", "conditions": "buffer"}, "[3]": {"test": "Clearance in iv dosed Sprague-Dawley rat", "format": "ADME, organism-based", "conditions": "in vivo", "method_in_brief": "(§1)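 Male Sprague-Dawley rats with femoral vein, femoral artery and gastric catheters; noncrossover design, 2 rats per route; cassette dosing of up to five compounds. i.v. target 1 mg/kg in 5% DMSO/20% Cavitron (pH 4), infused over 30 min. Oral gastric bolus target 2 mg/kg in 5% DMSO/6% Cavitron (pH 4). Plasma sampled to 24 h and measured by HPLC−MS/MS. Noncompartmental analysis; F from dose-normalized AUC(0−∞) relative to mean i.v. AUC.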"}, "[4]": {"species": "Rattus norvegicus", "test": "Unbound clearance in Sprague-Dawley rat", "format": "ADME, organism-based", "conditions": "in vivo"}, "[5]": {"test": "MRT in iv dosed Sprague-Dawley rat", "format": "ADME, organism-based", "conditions": "in vivo", "method_in_brief": "as §1"}, "[6]": {"test": "Oral bioavailability in Sprague-Dawley rat", "format": "ADME, organism-based", "conditions": "in vivo", "method_in_brief": "as §1"}, "[7]": {"test": "Fraction unbound in Sprague-Dawley rat plasma", "format": "ADME, cell-free"}, "[8]": {"test": "Lipophilicity, log D of the compound by chromatography", "format": "physicochemical"}, "[9]": {"test": "Steady state plasma concentration in Sprague-Dawley rat at 0.03 mg/kg, iv dosed via bolus dose followed by iv infusion at 0.6 ug/kg/min for 60 mins", "format": "ADME, organism-based", "conditions": "in vivo, 1 h"}, "[10]": {"test": "Steady state plasma concentration in Sprague-Dawley rat at 0.08 mg/kg, iv dosed via bolus dose followed by iv infusion at 1.7 ug/kg/min for 60 mins", "format": "ADME, organism-based", "conditions": "in vivo, 1 h"}, "[11]": {"test": "Steady state plasma concentration in Sprague-Dawley rat at 0.23 mg/kg, iv dosed via bolus dose followed by iv infusion at 5.1 ug/kg/min for 60 mins", "format": "ADME, organism-based", "conditions": "in vivo, 1 h"}, "[12]": {"test_system": "Rattus norvegicus", "test": "In vivo antagonist activity at TRPV4 in iv dosed Sprague-Dawley rat assessed as inhibition of GSK1016790A-induced reduction in mean arterial pressure at 0.03 to 0.23 mg/kg, iv dosed via bolus dose followed by iv infusion at 0.6 to 5.1 ug/kg/min for 60 mins", "format": "functional, organism-based", "method_in_brief": "(§2)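 Sprague-Dawley rats given an i.v. bolus loading dose, then a 60 min continuous i.v. infusion to reach steady-state plasma exposure. Challenged with GSK1016790A at 10 μg/kg/min by 10 min i.v. infusion. Mean arterial pressure and lung wet weight/body weight ratio recorded. Mean ± SEM; comparisons by ANOVA with Dunnett's or Bonferroni post hoc tests.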"}, "[13]": {"test_system": "Rattus norvegicus", "test": "In vivo antagonist activity at TRPV4 in iv dosed Sprague-Dawley rat assessed as inhibition of GSK1016790A-induced increase in lung wet weight by measuring lung weight/body weight ratio in at 0.03 to 0.23 mg/kg, iv dosed via bolus dose followed by iv infusion at 0.6 to 5.1 ug/kg/min for 60 mins", "format": "functional, organism-based", "method_in_brief": "as §2"}, "[14]": {"test_system": "Rattus norvegicus", "test": "In vivo antagonist activity at TRPV4 in iv dosed Sprague-Dawley rat assessed as inhibition of GSK1016790A-induced reduction in mean arterial pressure at 0.23 mg/kg, iv dosed via bolus dose followed by iv infusion at 5.1 ug/kg/min for 60 mins", "format": "functional", "method_in_brief": "as §2"}, "[15]": {"test_system": "Rattus norvegicus", "test": "In vivo antagonist activity at TRPV4 in iv dosed Sprague-Dawley rat assessed as inhibition of GSK1016790A-induced increase in lung wet weight by measuring lung weight/body weight ratio in at 0.23 mg/kg, iv dosed via bolus dose followed by iv infusion at 5.1 ug/kg/min for 60 mins", "format": "functional", "method_in_brief": "as §2"}},
  "data": [
    {"compound": "N#Cc1ccc(OC[C@H]2CN(S(=O)(=O)c3ccc(Cl)cc3Cl)C[C@H]2O)cc1F", "note": "(racemic)", "values": [
      {"measurement": "IC50", "setting": "[1]", "result": 1500, "unit": "nM"}
    ]},
    {"compound": "N#Cc1ccc(O[C@H]2CN(S(=O)(=O)c3ccc(Cl)cc3Cl)C[C@@]2(O)CO)cc1F", "note": "(racemic)", "values": [
      {"measurement": "IC50", "setting": "[1]", "result": 4, "unit": "nM"}
    ]},
    {"compound": "N#Cc1ccc(O[C@H]2CN(S(=O)(=O)c3ccc(Cl)cc3Cl)C[C@H]2O)cc1F", "note": "(racemic)", "values": [
      {"measurement": "IC50", "setting": "[1]", "result": 100, "unit": "nM"}
    ]},
    {"compound": "N#Cc1ccc(OCC2(O)CN(S(=O)(=O)c3ccc(Cl)cc3Cl)C2)cc1F", "values": [
      {"measurement": "IC50", "setting": "[1]", "result": 50, "unit": "nM"}
    ]},
    {"compound": "N#Cc1ccc(OCC2(O)CCN(S(=O)(=O)c3ccc(Cl)cc3Cl)CC2)cc1F", "values": [
      {"measurement": "solubility", "setting": "[2]", "result": 7.5, "unit": "µM"},
      {"measurement": "clearance", "setting": "[3]", "result": 19, "unit": "mL/min/kg"},
      {"measurement": "CL free", "setting": "[4]", "result": 1461, "unit": "mL/min/kg"},
      {"measurement": "MRT", "setting": "[5]", "result": 1.5, "unit": "h"},
      {"measurement": "bioavailability", "setting": "[6]", "result": 56, "unit": "%"},
      {"measurement": "fraction unbound", "setting": "[7]", "result": 0.013},
      {"measurement": "chromatographic logD", "setting": "[8]", "result": 6.3},
      {"measurement": "IC50", "setting": "[1]", "result": 130, "unit": "nM"}
    ]},
    {"compound": "N#Cc1ccc(O[C@H]2CN(S(=O)(=O)c3ccc(C(F)(F)F)cc3C#N)C[C@@]2(O)CO)cc1F", "values": [
      {"measurement": "solubility", "setting": "[2]", "result": 90, "unit": "µM"},
      {"measurement": "clearance", "setting": "[3]", "result": 82, "unit": "mL/min/kg"},
      {"measurement": "CL free", "setting": "[4]", "result": 1400, "unit": "mL/min/kg"},
      {"measurement": "MRT", "setting": "[5]", "result": 0.8, "unit": "h"},
      {"measurement": "bioavailability", "setting": "[6]", "result": 72, "unit": "%"},
      {"measurement": "fraction unbound", "setting": "[7]", "result": 0.049},
      {"measurement": "Cpss", "setting": "[9]", "result": 30, "unit": "nM"},
      {"measurement": "Cpss", "setting": "[10]", "result": 40, "unit": "nM"},
      {"measurement": "Cpss", "setting": "[11]", "result": 90, "unit": "nM"},
      {"measurement": "inhibition", "setting": "[12]", "result": "Dose-dependent effect"},
      {"measurement": "inhibition", "setting": "[13]", "result": "Dose-dependent effect"},
      {"measurement": "inhibition (INH)", "setting": "[14]", "result": 100, "unit": "%"},
      {"measurement": "inhibition (INH)", "setting": "[15]", "result": 100, "unit": "%"},
      {"measurement": "chromatographic logD", "setting": "[8]", "result": 4.6},
      {"measurement": "IC50", "setting": "[1]", "result": 1, "unit": "nM"}
    ]},
    {"compound": "N#Cc1ccc(O[C@H]2CN(S(=O)(=O)c3ccc(Cl)cc3Cl)C[C@@H]2CO)cc1F", "note": "(racemic)", "values": [
      {"measurement": "IC50", "setting": "[1]", "result": 200, "unit": "nM"}
    ]},
    {"compound": "N#Cc1ccc(O[C@H]2CN(S(=O)(=O)c3ccc(Cl)cc3Cl)C[C@]2(O)CO)cc1F", "note": "(racemic)", "values": [
      {"measurement": "IC50", "setting": "[1]", "result": 100, "unit": "nM"}
    ]},
    {"compound": "N#Cc1ccc(OC2CCN(S(=O)(=O)c3ccc(Cl)cc3Cl)C2)cc1F", "note": "(racemic)", "values": [
      {"measurement": "IC50", "setting": "[1]", "result": 320, "unit": "nM"}
    ]},
    {"compound": "N#Cc1ccc(OC[C@@H]2CN(S(=O)(=O)c3ccc(Cl)cc3Cl)C[C@H]2O)cc1F", "note": "(racemic)", "values": [
      {"measurement": "IC50", "setting": "[1]", "result": 1000, "unit": "nM"}
    ]},
    {"compound": "N#Cc1ccc(O[C@H]2CN(S(=O)(=O)c3ccc(Cl)cc3Cl)C[C@H]2CO)cc1F", "note": "(racemic)", "values": [
      {"measurement": "IC50", "setting": "[1]", "result": 50, "unit": "nM"}
    ]},
    {"compound": "N#Cc1ccc(OCC2CCN(S(=O)(=O)c3ccc(Cl)cc3Cl)CC2)cc1F", "values": [
      {"measurement": "IC50", "setting": "[1]", "result": 6300, "unit": "nM"}
    ]},
    {"compound": "N#Cc1ccc(OCC2(O)CCN(S(=O)(=O)c3ccc(Cl)cc3Cl)C2)cc1F", "note": "(racemic)", "values": [
      {"measurement": "IC50", "setting": "[1]", "result": 150, "unit": "nM"}
    ]},
    {"compound": "N#Cc1ccc(O[C@H]2CN(S(=O)(=O)c3ccc(Cl)cc3Cl)C[C@@H]2O)cc1F", "note": "(racemic)", "values": [
      {"measurement": "IC50", "setting": "[1]", "result": 40, "unit": "nM"}
    ]},
    {"compound": "N#Cc1ccc(OC[C@@]2(O)CN(S(=O)(=O)c3ccc(Cl)cc3Cl)C[C@@H]2O)cc1F", "note": "(racemic)", "values": [
      {"measurement": "IC50", "setting": "[1]", "result": 150, "unit": "nM"}
    ]}
  ]
}
